Reference: ChEMBL document CHEMBL1135654, “Antitumor agents. 1. Synthesis, biological evaluation, and molecular modeling of 5H-pyrido[3,2-a]phenoxazin-5-one, a compound with potent antiproliferative activity” (J Med Chem, 2002)
pIC50: −log10 of the molar value. Starred links: 1 amine or outer side, 2 acyl side, 3 side chain; linkers in the order of their positions; H or OH if unused. Positions of bridges follow the written chain, without caps; N, C: chain ends. Non-standard residues stand in square brackets, D forms with d. Residues, ends and D or L forms follow the SMILES beside them. Chains are numbered I, II in the order given. Actinocin(1to9) = Cc1c2oc3c(C)ccc(C(=O)[*:2])c3nc-2c(C(=O)[*:1])c(N)c1=O; NMeV = CN[C@H](C(=O)O)C(C)C; Sar = CNCC(=O)O

Tests used:
[1] = tested on: CCRF-CEM; test: Compound concentration required to reduce the cell proliferation of human acute T-lymphoblastic leukemia CCRF-CEM cells by 50%, using MTT method.; assay type: functional, cell-based
How it was run: (§1)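 Leukemia/lymphoma cells in exponential growth resuspended at 1 × 10^5 cells/mL in RPMI 1640 (10% FCS, antibiotics) with serial dilutions of drug (DMSO stock 200 µM diluted in medium). Viability by MTT after 96 h at 37 °C, 5% CO2. Growth expressed as % of untreated controls; IC50 by linear regression. Controls underwent ≥3 rounds of multiplication. Mean of three independent determinations.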

[2] = tested on: HeLa; test: Compound concentration required to reduce the cell proliferation of cervix carcinoma Hela cells by 50%, using MTT method.; assay type: functional, cell-based; settings: Homo sapiens
How it was run: (§2)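 Solid-tumor cells in exponential growth seeded at 5 × 10^4 cells/mL in their own medium with 10% FCS, allowed to adhere 16 h, then serially diluted drug added (DMSO stock 200 µM diluted in medium). MTT viability read 4 days later, 37 °C, 5% CO2. IC50 by linear regression from % of untreated control growth. Three independent determinations.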

[3] = tested on: MT4; test: Compound concentration required to reduce the cell proliferation of human CD4+T cells by 50%, using MTT method.; assay type: functional, cell-based; how it was run: as §1
[4] = tested on: CCRF-SB; test: Compound concentration required to reduce the cell proliferation of human acute B-lymphoblastic leukemia CCRF-SB cells by 50%, using MTT method.; assay type: functional, cell-based; how it was run: as §1
[5] = tested on: HEp-2; test: Compound concentration required to reduce the cell proliferation of larynx carcinoma cells by 50%, using MTT method.; assay type: functional, cell-based; settings: Homo sapiens; how it was run: as §2
[6] = Effect on the proliferation Wild -type and Drug- resistant KB subclones passaged uM; assay type: functional, Homo sapiens
How it was run: (§3)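 Cells seeded at 5 × 10^4 cells/mL, adhered 16 h, exposed to serial drug dilutions; MTT after 4 days. IC50 by linear regression versus untreated controls; mean ± SD of three independent determinations.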

[7] = tested on: HepG2; test: Antitumor activity against human hepatocellular carcinoma HepG2 cells; assay type: functional, cell-based; how it was run: as §2
[8] = tested on: SK-MES-1; test: Antitumor activity against human lung squamous carcinoma SK-MES-1 cells; assay type: functional, cell-based; how it was run: as §2
[9] = tested on: G-361; test: Antitumor activity against human skin melanoma G-361 cells; assay type: functional, cell-based; how it was run: as §2
[10] = tested on: MT4; test: Antitumor activity against human CD4+T cells expressing the TAT gene of HTLV-1 MT-4 cells; assay type: functional, cell-based; how it was run: as §1
[11] = tested on: CCRF-SB; test: Antitumor activity against human acute B-lymphoblastic leukemia CCRF-SB cells; assay type: functional, cell-based; how it was run: as §1
[12] = tested on: DU-145; test: Antitumor activity against human prostate carcinoma DU145 cells; assay type: functional, cell-based; how it was run: as §2
[13] = Compound concentration required to reduce the cell proliferation of Wild type and Drug- resistant KB subclones passaged in the presence of doxorubicin 0.09 uM by 50%; assay type: functional; settings: Homo sapiens; how it was run: as §3
[14] = tested on: C8166; test: Antitumor activity against […] human acute T-lymphoblastic leukemia C8166 cells; assay type: functional, cell-based; how it was run: as §1
[15] = Compound concentration required to reduce the cell proliferation of Wild type and Drug- resistant human nasopharyngeal carcinoma KB cells by 50%; assay type: functional, cell-based; how it was run: as §3
[16] = (§4) Cytotoxicity for Peripheral blood Lymphocytes; assay type: functional; settings: Homo sapiens
How it was run: (§5)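 Human PBL from HIV-negative donors, isolated on Ficoll-Hypaque. Resting cells (1 × 10^6/mL) exposed up to 3 days to serial drug dilutions, washed, PHA-stimulated 24 h, diluted to 1 × 10^5/mL with PHA and IL-2, viability read after 6 days at 37 °C. Alternatively, PBL stimulated with PHA (2.5 µg/mL) 24 h, then grown with PHA, IL-2 (50 U/mL) and drug, and viable cells counted at day 6. Mean ± SD, three experiments.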

[17] = tested on: ACHN; test: Antitumor activity against human renal adenocarcinoma ACHN cells; assay type: functional, cell-based; how it was run: as §2
[18] = tested on: 5637; test: Antitumor activity against human bladder carcinoma 5637 cells; assay type: functional, cell-based; how it was run: as §2
[19] = tested on: SK-MEL-28; test: Antitumor activity against human skin melanoma […] cells; assay type: functional, cell-based; how it was run: as §2
[20] = tested on: Raji; test: Antitumor activity against human Burkitt lym phoma Raji cells; assay type: functional, cell-based; how it was run: as §1
[21] = tested on: HT-29; test: Antitumor activity against human colon adenocarcinoma HT-29 cells; assay type: functional, cell-based; how it was run: as §2
[22] = tested on: CCRF-CEM; test: Antitumor activity against human acute T-lymphoblastic leukemia CCRF-CEM cells; assay type: functional, cell-based; how it was run: as §1
[23] = tested on: MT4; test: Antitumor activity against […] human acute T-lymphoblastic leukemia MT-4 cells; assay type: functional, cell-based; how it was run: as §1
[24] = tested on: CRL-7065 cell line; test: Antitumor activity against human foreskin fibroblasts CRL7065 cells; assay type: functional, cell-based; how it was run: as §2
[25] = tested on: MCF7; test: Antitumor activity against human breast adenocarcinoma MCF-7 cells; assay type: functional, cell-based; how it was run: as §2
[26] = tested on: MOLT-4; test: Antitumor activity against human acute T-lymphoblastic leukemia MOLT-4 cells; assay type: functional, cell-based
[27] = tested on: Panel leukemia (Carcinoma cell lines); test: (§6) Cytotoxicity for lymphoblastoid cell lines; assay type: functional; settings: Homo sapiens
[28] = as §4; assay type: functional; settings: Homo sapiens; how it was run: as §5; remark: listed apart in the source
[29] = tested on: HEp-2; test: Antitumor activity against larynx carcinoma Hep-2 cells; assay type: functional, cell-based; settings: Homo sapiens; how it was run: as §2
[30] = tested on: WIL2-NS; test: Anti tumor activity against human splenic B-lympho blastoid Wil2-NS cells; assay type: functional, cell-based; how it was run: as §1
[31] = tested on: HeLa; test: Antitumor activity against cervix carcinoma Hela cells; assay type: functional, cell-based; settings: Homo sapiens; how it was run: as §2
[32] = Compound concentration required to reduce the cell proliferation of Wild type and drug-resistant KB subclones passaged in the presence of etoposide 7 uM by 50%; assay type: functional; settings: Homo sapiens; how it was run: as §3
[33] = tested on: Lymphoblastoid cell; test: as §6; assay type: functional; settings: Homo sapiens
[34] = Effect on the proliferation wild-type and drug-resistant KB subclones passaged uM; assay type: functional, Homo sapiens; how it was run: as §3
[35] = Effect on the proliferation Wild -type and Drug- resistant KB subclones passaged in the presence of vincristine 0.02 uM; assay type: functional, Homo sapiens; how it was run: as §3

pIC50 [7]	pIC50 [8]	pIC50 [9]	pIC50 [11]	pIC50 [12]	pIC50 [14]	pIC50 [17]	pIC50 [19]	pIC50 [20]	pIC50 [21]	pIC50 [22]	SMILES	pIC50 [6]	pIC50 [10]	pIC50 [13]	pIC50 [15]	CC50 [16]	pIC50 [23]	pIC50 [24]	CC50 [28]	pIC50 [32]	also measured
–	–	–	–	–	–	–	–	–	–	–	CC(=O)c1c2nc3c(C(C)=O)cccc3oc-2cc(=O)c1N	–	–	–	–	–	–	–	–	–	pIC50 [1]: 6.05; pIC50 [2]: 5.70; pIC50 [3]: 5.74; pIC50 [4]: 6.30; pIC50 [5]: 5.82
8.00	8.40	9.00	8.70	8.10	9.10	8.30	8.70	8.70	8.22	9.00	Cc1c2oc3c(C)ccc(C(=O)N[C@@H]4C(=O)N[C@H](C(C)C)C(=O)N5CCC[C@H]5C(=O)N(C)CC(=O)N(C)[C@@H](C(C)C)C(=O)O[C@@H]4C)c3nc-2c(C(=O)N[C@@H]2C(=O)N[C@H](C(C)C)C(=O)N3CCC[C@H]3C(=O)N(C)CC(=O)N(C)[C@@H](C(C)C)C(=O)O[C@@H]2C)c(N)c1=O [DACTINOMYCIN] (I: T[dV]P[Sar][NMeV] / II: T[dV]P[Sar][NMeV]; ester I:1-I:C, II:1-II:C; linker I:N-II:N via Actinocin(1to9))	7.30	9.00	6.70	8.30	2 nM	9.00	8.15	5 nM	6.70	pIC50 [18]: 8.52; pIC50 [25]: 8.22; pIC50 [26]: 9.00; CC50 [27]: 3 nM; pIC50 [29]: 8.40; pIC50 [30]: 8.52; pIC50 [31]: 8.10
6.92	7.52	7.05	7.52	7.52	7.70	7.40	7.22	7.52	6.82	7.70	COc1cccc2c1C(=O)c1c(O)c3c(c(O)c1C2=O)C[C@@](O)(C(=O)CO)C[C@@H]3O[C@H]1C[C@H](N)[C@H](O)[C@H](C)O1 [DOXORUBICIN]	6.40	8.00	5.74	7.22	90 nM	8.00	6.30	40 nM	5.55	CC50 [33]: 20 nM; pIC50 [29]: 7.40
–	–	–	–	–	–	–	–	–	–	–	COc1cc([C@@H]2c3cc4c(cc3[C@@H](O[C@@H]3O[C@@H]5CO[C@@H](C)O[C@H]5[C@H](O)[C@H]3O)[C@H]3COC(=O)[C@H]23)OCO4)cc(OC)c1O [ETOPOSIDE]	–	–	< 4.70	6.22	–	–	–	–	< 4.70	pIC50 [34]: 5.21
–	–	–	–	–	–	–	–	–	–	–	CC[C@]1(O)C[C@H]2CN(CCc3c([nH]c4ccccc34)[C@@](C(=O)OC)(c3cc4c(cc3OC)N(C=O)[C@H]3[C@@](O)(C(=O)OC)[C@H](OC(C)=O)[C@]5(CC)C=CCN6CC[C@]43[C@@H]65)C2)C1 [VINCRISTINE]	–	–	6.15	8.22	–	–	–	–	7.30	pIC50 [35]: 6.70
